This note sets out measurements from PubChem BioAssay.

Each structure is given as a SMILES string. Active and inactive are the calls of the source.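 How the source made its calls, unless noted: active means GFP response above 150% of the DMSO level; inconclusive means fewer than 70 events counted for a yeast strain; inactive means the rest.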

Assay [1] is described as follows: hit retest on RPL19A-GFP reporter strain – cell-based, S. cerevisiae, flow cytometry, cherry picks, mother/daughter gates, confirmation (AID 2270;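 active means GFP response below 50% of the DMSO control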). The settings on record: 3 h, at 10 µM, stronger effect = lower value, 100 = same GFP as DMSO wells. (In general: Flow cytometry measures light scatter and fluorescence of single cells or particles in a stream.)
Assay [2] can be described thus: yeast TOR pathway reporter LAP4-GFP change – cell-based, cherry picks, flow cytometry, mother/daughter gates, confirmation (AID 2271;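 active means GFP response above 150% of the DMSO control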;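 further: ratio of sample to DMSO plate mean so 100% equals DMSO level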). The settings on record: S. cerevisiae LAP4-GFP strain, 3 h, at 10 µM, stronger effect = higher value, 100 means same as DMSO control. In outline: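 System: Alexa 633-stained baker's yeast GFP-fusion strain; quantity: 0.2 OD600 cells; timing: compound exposure 3 h at 30 °C, end-over-end rotation; detection: HT flow cytometry, GFP fluorescence channel; measure: per-gate (all, mother, daughter) GFP response vs DMSO; control set: DMSO-only negative wells, rapamycin 400 ng/mL positive wells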

The nature of assay [3]: TOR pathway reporter MEP2-GFP, retest of hits – S. cerevisiae, flow cytometry GFP, cherry picks, confirmation (AID 2272;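 active means GFP response above 150% of the DMSO control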;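 further: ratio of well signal to plate DMSO mean so 100% equals DMSO level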). The settings on record: S. cerevisiae MEP2-GFP strain, 3 h, at 10 µM, stronger effect = higher value.
The nature of assay [4]: yeast AGP1-GFP fluorescence change, single-dose – cell-based, flow cytometry, S. cerevisiae, cherry picks, confirmation (AID 2273).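 Further: median GFP channel fluorescence over the whole cell population gate.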 The settings on record: S. cerevisiae AGP1-GFP strain, 3 h, at 10 µM.
Assay [5] can be described thus: TOR pathway CIT2 reporter hit retest – S. cerevisiae, GFP fusion, cherry picks, mother/daughter gates, confirmation (AID 2274). The settings on record: S. cerevisiae CIT2-GFP strain, flow cytometry, 3 h, at 10 µM, stronger effect = higher value.
The mark [6] stands for this setting: measured here: daughter cell gate.
Setting [7] is: measured here: mother cell gate.
Where [8] appears, read: measured here: daughter cell gate response.
Where [9] appears, read: measured here: mother cell gate response.

For `Cc1cccc(NC(=O)CCCN2C(=O)c3cccc4cccc(c34)C2=O)c1`, the GFP response vs DMSO was 101% (inactive) in assay [1], 96.9% in assay [1] (setting [6]), 100% in assay [1] (setting [7]) and 99% (inactive) in assay [3]. Further, the GFP response relative to DMSO in assay [2] is 94.4% (inactive); in assay [2] (setting [8]), 95.9%; in assay [2] (setting [9]), 94.1%. For the same compound, the GFP response, % of DMSO is 98.8% (inactive) in assay [4], 98.8% (inactive) in assay [5], 97.4% in assay [5] (setting [6]) and 99.3% in assay [5] (setting [7]).

Take `Cn1c(N2CCCC2)nc2c1c(=O)n(Cc1ccc(Cl)cc1)c(=O)n2C`: the GFP response vs DMSO in assay [1] is 91.8% (inactive); in assay [1] (setting [6]), 84.5%; in assay [1] (setting [7]), 87.5%; in assay [3] it was 94.7% (inactive). Further, the GFP response relative to DMSO in assay [2] was 126% (inactive); in assay [2] (setting [8]), 109%; in assay [2] (setting [9]), 121%. Also, the GFP response, % of DMSO was 98.4% (inactive) in assay [4], 81.4% (inactive) in assay [5], 77.5% in assay [5] (setting [6]) and 76% in assay [5] (setting [7]).

Take `N#Cc1ccc(Sc2ccccn2)c([N+](=O)[O-])c1`: the GFP response vs DMSO in assay [1] is 102% (inactive); in assay [1] (setting [6]), 101%; in assay [1] (setting [7]) it was 102%; in assay [3], 102% (inactive). Moreover, the values for the GFP response relative to DMSO in assay [2], in assay [2] (setting [8]) and in assay [2] (setting [9]) were 102% (inactive), 105% and 103%, respectively. For the same compound, the GFP response, % of DMSO in assay [4] is 97.8% (inactive); in assay [5], 104% (inactive); in assay [5] (setting [6]) it was 99.7%; in assay [5] (setting [7]), 105%.

Turning to `CCCc1[nH]nc2c1C(c1ccccc1OCC)C(C#N)=C(N)O2` (stereo not drawn), the GFP response vs DMSO was 98.4% (inactive) in assay [1], 99.5% in assay [1] (setting [6]), 98% in assay [1] (setting [7]) and 100% (inactive) in assay [3]. The values for the GFP response relative to DMSO in assay [2], in assay [2] (setting [8]) and in assay [2] (setting [9]) were 99.8% (inactive), 98.7% and 101%, respectively. In addition, the GFP response, % of DMSO is 102% (inactive) in assay [4], 99.1% (inactive) in assay [5], 96.5% in assay [5] (setting [6]) and 98.7% in assay [5] (setting [7]).

Regarding `O=C1C(=O)c2ccc(-c3ccccc3)cc2-c2ccccc21`, the GFP response vs DMSO in assay [1] was 102% (inactive); in assay [1] (setting [6]), 104%; in assay [1] (setting [7]), 102%; in assay [3], 115% (inactive). The GFP response relative to DMSO in assay [2] was 117% (inactive); in assay [2] (setting [8]) it was 110%; in assay [2] (setting [9]), 124%. The GFP response, % of DMSO in assay [4] is 90.4% (inactive); in assay [5], 107% (inactive); in assay [5] (setting [6]), 106%; in assay [5] (setting [7]), 102%.

On to `CCCCOC(=O)C1CCC[C@@H](C)N1` (stereo partly drawn), for which the GFP response vs DMSO in assay [1] is 101% (inactive); in assay [1] (setting [6]), 102%; in assay [1] (setting [7]), 100%; in assay [3], 103% (inactive). For the same compound, the GFP response relative to DMSO in assay [2] was 98.9% (inactive); in assay [2] (setting [8]) it was 101%; in assay [2] (setting [9]) it was 99.5%. In addition, the GFP response, % of DMSO in assay [4] is 102% (inactive); in assay [5] it was 100% (inactive); in assay [5] (setting [6]), 101%; in assay [5] (setting [7]), 100%.

As to `COc1cc(NC(=O)c2ccc(Br)cc2)ccc1NC(=O)c1cc2ccccc2o1`, the GFP response vs DMSO was 99.9% (inactive) in assay [1], 99% in assay [1] (setting [6]), 100% in assay [1] (setting [7]) and 100% (inactive) in assay [3]. Besides, the GFP response relative to DMSO in assay [2] is 96.2% (inactive); in assay [2] (setting [8]), 98.7%; in assay [2] (setting [9]), 98.3%. The GFP response, % of DMSO in assay [4] was 95.7% (inactive); in assay [5] it was 96.5% (inactive); in assay [5] (setting [6]), 96.5%; in assay [5] (setting [7]), 97.7%.

Turning to `Cc1cc(O)c(C(=O)/C=C/c2ccccc2Br)c(=O)o1`, the GFP response vs DMSO in assay [1] is 90.3% (inactive); in assay [1] (setting [6]), 95.9%; in assay [1] (setting [7]), 87.7%; in assay [3], 97.8% (inactive). The GFP response relative to DMSO in assay [2] was 140% (inactive); in assay [2] (setting [8]) it was 137%; in assay [2] (setting [9]), 144%. Moreover, the GFP response, % of DMSO was 102% (inactive) in assay [4], 95.2% (inactive) in assay [5], 98.1% in assay [5] (setting [6]) and 93.4% in assay [5] (setting [7]).

As for `COc1ccc(CC2=C(O)c3ccccc3C(=O)C2=O)cc1`, the GFP response vs DMSO in assay [1] was 95.1% (inactive); in assay [1] (setting [6]), 91.3%; in assay [1] (setting [7]), 96.1%; in assay [3], 97.2% (inactive). Also, the GFP response relative to DMSO in assay [2] is 129% (inactive); in assay [2] (setting [8]), 113%; in assay [2] (setting [9]) it was 135%. Besides, the GFP response, % of DMSO in assay [4] was 97% (inactive); in assay [5], 80.6% (inactive); in assay [5] (setting [6]) it was 81.6%; in assay [5] (setting [7]), 80.4%.

For the compound `Cc1nc(Sc2ccc(Br)cc2)c(C#N)c(C)c1[N+](=O)[O-]`, the GFP response vs DMSO in assay [1] is 106% (inactive); in assay [1] (setting [6]), 105%; in assay [1] (setting [7]), 104%; in assay [3], 101% (inactive). For the same compound, the values for the GFP response relative to DMSO in assay [2], in assay [2] (setting [8]) and in assay [2] (setting [9]) were 98.2% (inactive), 97.5% and 98.4%, respectively. For the same compound, the GFP response, % of DMSO in assay [4] is 96.1% (inactive); in assay [5], 98.8% (inactive); in assay [5] (setting [6]) it was 97.4%; in assay [5] (setting [7]) it was 76%.

Regarding `Cc1c(NC2=C(Cl)C(=O)N(c3ccccc3)C2=O)c(=O)n(-c2ccccc2)n1C`, the GFP response vs DMSO is 93.5% (inactive) in assay [1], 97.3% in assay [1] (setting [6]), 95.2% in assay [1] (setting [7]) and 99.5% (inactive) in assay [3]. Moreover, the GFP response relative to DMSO is 97.7% (inactive) in assay [2], 104% in assay [2] (setting [8]) and 99.5% in assay [2] (setting [9]). The GFP response, % of DMSO in assay [4] was 103% (inactive); in assay [5], 104% (inactive); in assay [5] (setting [6]), 108%; in assay [5] (setting [7]) it was 96.8%.

Consider `O=[N+]([O-])c1cc(CN2CCN(c3cccc(C(F)(F)F)c3)CC2)c2cccnc2c1O`, for which the GFP response vs DMSO in assay [1] was 112% (inactive); in assay [1] (setting [6]) it was 96.4%; in assay [1] (setting [7]), 104%; in assay [3] it was 145% (inactive). Moreover, the GFP response relative to DMSO in assay [2] is 234% (active); in assay [2] (setting [8]), 229%; in assay [2] (setting [9]) it was 216%. Moreover, the GFP response, % of DMSO in assay [4] is 116% (inactive); in assay [5] it was 138% (inactive); in assay [5] (setting [6]), 117%; in assay [5] (setting [7]), 131%.

Turning to `COC(=O)Cn1nc(-c2ccccc2)c2ccccc21`, the GFP response vs DMSO in assay [1] is 92% (inactive); in assay [1] (setting [6]), 88.5%; in assay [1] (setting [7]), 92.9%; in assay [3], 109% (inactive). Besides, the GFP response relative to DMSO in assay [2] is 106% (inactive); in assay [2] (setting [8]) it was 101%; in assay [2] (setting [9]), 106%. Moreover, the GFP response, % of DMSO in assay [4] is 97.3% (inactive); in assay [5], 102% (inactive); in assay [5] (setting [6]) it was 101%; in assay [5] (setting [7]) it was 98.1%.
